From publication PMC6753935 (Journal of Clinical and Translational Science, 2019)

System: human platelets in platelet-rich plasma (PRP)
Experiment: In vitro platelet aggregation in PRP of healthy human volunteers
Type: cell-based
Conditions: aspirin 0.83 mM, arachidonic acid 1.5 mM, citrated PRP
How it was run: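 Healthy donors' venous blood was anticoagulated with citrate (0.38% final), PPACK (0.1 or 0.3 mM final) or heparin (15.8 USP U/ml). PRP was spun at 650 × g for 4 min at room temperature. Aspirin 0.83 mM final for 10 min, then test compound (0.01–3 µM final) for 20 min. Aggregation induced by arachidonic acid 1.5 mM or ADP 5 µM. IC50 from initial-slope inhibition by Hill-equation fit.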

## CC(=O)Oc1ccccc1C(=O)O [Aspirin, acetyl salicylic acid, reference compound]
  Effect on arachidonic-acid-induced platelet aggregation: eliminated
